Marks after values point to notes of the source that are not given here.
What was measured:
[1] = Pharmacokinetic evaluation after single iv and po administration; assay type: in vivo, male CD-1 mice; conditions: for Clearance as share of mouse hepatic blood flow: male CD-1 mice, hepatic blood flow ~90 mL/min/kg; for Fraction of oral dose absorbed / Share of absorbed dose metabolized during the first-pass: mice, po; for Fraction of oral dose absorbed: accounting for first-pass effects; for Share of absorbed dose metabolized during the first-pass: assuming hepatic elimination
[2] = test system: plasma and brain Aβ38, Aβ40 and Aβ42 levels; experiment: Pharmacodynamic study using Tg2576 mice; assay type: in vivo, female Tg2576 mice; conditions: 50 mg/kg, oral daily, 14 days
Outline: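 Dosing was by oral gavage in female Tg2576 mice (5–6 months old, n=12/dose), given the test compound or vehicle (5% NMP/95% PEG300) daily for 14 consecutive days. Mice were killed 4 h after the final dose on day 14, and plasma and brain were harvested. Aβ38, Aβ40 and Aβ42 were measured by Meso Scale multiplex assay, and results were expressed as mean ± SEM with ANOVA.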

[3] = test system: Aβ42 levels (γ-secretase modulation) in SHSY5Y-APP cells; experiment: Cell-based ELISA assay for measuring extracellular Aβ42 levels; set-up: species or system human
[4] = test system: plasma Aβ38, Aβ40 and Aβ42 levels; experiment: Pharmacodynamic study using J20 mice; assay type: in vivo, female J20 mice; conditions: daily oral, 3-day treatment; for Effect on plasma Aβ42 and Aβ40: 25, 50 and 100 mg/kg; for Effect on Aβ38 levels: plasma
Outline: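 Female J20 transgenic mice (5–6 months old, n=5/dose) received the test compound or vehicle (5% NMP/95% PEG300) by oral gavage once daily for three days. Animals were killed 4 h after the day-3 dose, and plasma and brain were collected. Aβ38, Aβ40 and Aβ42 were quantified with Meso Scale multiplex kits, and data were analysed as mean ± SEM with ANOVA.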

[5] = test system: Aβ38, Aβ40, Aβ42 and total Aβ peptide levels in SHSY5Y-APP cells; experiment: Meso Scale multiplex assay of Aβ peptides in SHSY5Y-APP cells; assay type: cell-based, human; conditions: concentration response
Outline: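 Human SH-SY5Y neuroblastoma cells stably overexpressing wild-type human APP751 were exposed to the test compound at a range of concentrations. Aβ38, Aβ40, Aβ42 and total Aβ in the samples were measured by Meso Scale Sector 6000 multiplex assay. Plates were read on an MSD SECTOR Imager after read buffer was added, and peptide concentrations were back-fitted from their respective standard curves.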

[6] = Kinetic aqueous solubility by UV/Vis absorbance in PBS buffer; assay type: physicochemical; conditions: pH 7.4, PBS buffer
[7] = test system: Notch processing by γ-secretase; experiment: Notch processing in H4-APP751 cells transfected with the NΔE construct; assay type: cell-based, human; conditions: 24hrs, 22d 10 μM and 1 μM, DAPT 300 nM and 100 nM
Outline: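 H4 human neuroglioma cells stably overexpressing human APP751 were transfected with an […] Myc-tagged NΔE Notch construct. They were then treated with the test compound, a reference γ-secretase inhibitor or vehicle for 24 h and harvested 48 h post-transfection. Western blots were probed with anti-Myc antibody to detect NΔE and NICD, with β-actin as loading control.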

[8] = male, CD-1, mouse, plasma, iv, 1 mg/kg

| SMILES | Clearance as share of mouse hepatic blood flow ([1]; iv) | clearance at 24 h [1, 8] [mL/min/kg] | Parent Aβ42 IC50 [3] [nM] | Fraction of oral dose absorbed [1] | further results |
| --- | --- | --- | --- | --- | --- |
| CCn1nc(C2(C)CC2)cc1Nc1nc(-c2ccc(-n3cnc(C)c3)c(OC)n2)cs1 [Compound 59, N-(1-ethyl-3-(1-methylcyclopropyl)-1H-pyrazol-5-yl)-4-(6-methoxy-5-(4-methyl-1H-imidazol-1-yl)pyridin-2-yl)thiazol-2-amine] | approximately 13% | 12.1 |  |  |  |
| CCn1nc2c(c1Nc1nc(-c3ccc(-n4cnc(C)c4)c(OC)n3)cs1)CCC2 [Compound 64, N-(2-ethyl-2,4,5,6-tetrahydrocyclopenta[c]pyrazol-3-yl)-4-(6-methoxy-5-(4-methyl-1H-imidazol-1-yl)pyridin-2-yl)thiazol-2-amine] |  | 43.5 | 41 | greater than 80% | Effect on plasma Aβ38 levels [2]: potentiating; Effect on plasma Aβ42 and Aβ40 levels [2]: decreased; Effect on plasma Aβ42 and Aβ40 [4]: dose-dependent reduction; Effect on Aβ38 levels [4]: reduced; half-life [1, 8]: 42 min |
| CCn1nc2c(c1Nc1nc(-c3ccc(-n4cnc(C)c4)c(OC)n3)cs1)CCCC2 [Compound 22d, N-(2-ethyl-4,5,6,7-tetrahydro-2H-indazol-3-yl)-4-(6-methoxy-5-(4-methyl-1H-imidazol-1-yl)pyridin-2-yl)thiazol-2-amine] | approximately 40% |  |  | ~90% | Share of absorbed dose metabolized during the first-pass [1]: approximately 40%; Aβ38 levels [5]: potentiated; Aβ40 levels [5]: suppressed; Aβ42 levels [5]: suppressed; total levels of Aβ [5]: no change; Kin. Aq. Sol. [6]: 4.5* μM; Notch processing (NΔE to NICD) [7]: did not inhibit |
| C[C@H](NC(=O)Cc1cc(F)cc(F)c1)C(=O)N[C@H](C(=O)OC(C)(C)C)c1ccccc1 [DAPT, reference compound] |  |  |  |  | Notch processing (NΔE to NICD) [7]: significantly inhibits |
| COc1nc(-c2csc(Nc3c4c(nn3C)CCC4)n2)ccc1-n1cnc(C)c1 [Compound 63, 4-(6-methoxy-5-(4-methyl-1H-imidazol-1-yl)pyridin-2-yl)-N-(2-methyl-2,4,5,6-tetrahydrocyclopenta[c]pyrazol-3-yl)thiazol-2-amine] | ~24% | 21.8 | >1000 | greater than 80% |  |
| COc1nc(-c2csc(Nc3c4c(nn3CCF)CCCC4)n2)ccc1-n1cnc(C)c1 [Compound 46, N-(2-(2-fluoroethyl)-4,5,6,7-tetrahydro-2H-indazol-3-yl)-4-(6-methoxy-5-(4-methyl-1H-imidazol-1-yl)pyridin-2-yl)thiazol-2-amine] |  | 57.8 | 110 | nearly complete | Effect on plasma Aβ42 and Aβ40 [4]: plateau between 50 and 100 mg/kg; Effect on Aβ38 levels [4]: reduced; Share of absorbed dose metabolized during the first-pass [1]: approximately 60% |
| CCn1nc(C(F)(F)F)cc1Nc1nc(-c2ccc(-n3cnc(C)c3)c(OC)n2)cs1 [Compound 60, N-(1-ethyl-3-(trifluoromethyl)-1H-pyrazol-5-yl)-4-(6-methoxy-5-(4-methyl-1H-imidazol-1-yl)pyridin-2-yl)thiazol-2-amine] |  | 26.8 | 98 | greater than 80% |  |
| COc1nc(-c2csc(Nc3c4c(nn3C3CCC3)CCC4)n2)ccc1-n1cnc(C)c1 [Compound 67, N-(2-cyclobutyl-2,4,5,6-tetrahydrocyclopenta[c]pyrazol-3-yl)-4-(6-methoxy-5-(4-methyl-1H-imidazol-1-yl)pyridin-2-yl)thiazol-2-amine] |  |  | 92 |  |  |
| COc1nc(-c2csc(Nc3c4c(nn3CCCO)CCCC4)n2)ccc1-n1cnc(C)c1 [Compound 50, 3-(3-((4-(6-methoxy-5-(4-methyl-1H-imidazol-1-yl)pyridin-2-yl)thiazol-2-yl)amino)-4,5,6,7-tetrahydro-2H-indazol-2-yl)propan-1-ol] |  |  | 229 |  |  |

From paper PMC7917164 (Bioorganic & medicinal chemistry, 2020)
